Among the data in PubChem BioAssay AID588830 (Broad Institute, 2011) are IC50 values, retold here.

The source made the active and inactive calls.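 The calls were made as follows: active = fitted IC50 for falling signal at or below ten times the top tested dose; inconclusive = flat fit with 30 to 70% signal loss, or poor fit; inactive = the rest.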

The assay has as its system ldlA[mSR-BI] CHO cells viability, CellTiter-Glo ATP, 3 h. Briefly: ATP-based viability of SR-BI CHO cells – cell-based, CellTiter-Glo luminescence, 3 h, dry powder, cytotoxicity control for SR-BI HDL uptake inhibitor project, dose response (AID 588830). The method, boiled down:
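Test system – ldlA[mSR-BI] cells, scavenger receptor B1-expressing line · Buffer or medium – PSG and 10% FCS in Ham's F12 · Compound dosing – 8-concentration series per compound, added by pin transfer · Times – 3 h at 37 °C, then 10 min with reagent · Measured by – luminescence of cellular ATP via Cell Titer Glo reagent · Measure – cytotoxicity IC50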
A word on the IC50: it is the concentration that gives 50% inhibition. Regarding `Cc1ccc2oc(-c3cccc(NC(=O)c4cc(-n5cnnc5)ccc4Cl)c3)nc2c1`, the IC50 is 12.8 µM. The figure for `O=C(Nc1ccc(-c2nc3ccc(NC(=O)c4ccccc4)cc3[nH]2)cc1)c1ccccc1` is > 70 µM (inactive). The figure for `O=C(Nc1cc(Cl)ccc1Cl)c1cc(Cl)ccc1NS(=O)(=O)c1ccc(Cl)c([N+](=O)[O-])c1` is > 70 µM (inactive); for `CCOc1ccccc1/C=C/c1onc(C)c1S(=O)(=O)N1CCC(C(=O)NC(C)(C)C)CC1` it is > 70 µM (inactive).

`Cc1cc(C(=O)C(C)OC(=O)C2=NNC(=O)CC2)c(C)n1-c1ccc(OC(F)F)cc1` (configuration not stated): the IC50 is > 70 µM (inactive). For `C[C@H]1CN([C@@H](C)CO)C(=O)c2cccc(NC(=O)Nc3ccccc3)c2O[C@@H]1CN(C)Cc1ccc(C(F)(F)F)cc1` the value was 66.6 µM; for `Cc1ccc(-c2nnc(N3CCC(C)CC3)c3ccccc23)cc1C`, 68.5 µM.
